Measurements taken from ChEMBL document CHEMBL1153767, “Bromoalkoxyxanthones as promising antitumor agents: synthesis, crystal structure and effect on human tumor cell lines” (2009).

How the values were obtained:
Format in all cases: functional
NCI-H460 = assay: Antitumor activity against human NCI-H460 cells assessed as inhibition of growth after 48 hrs using sulforhodamine B dye; conditions: NCI-H460, 48 h
Summary of the method: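 NCI-H460 plated at 0.75 × 10⁴ cells/mL, grown 24 h, then treated 48 h with five serial dilutions from DMSO stocks (DMSO at most 0.5%, vehicle control included). After fixing, washing and staining, solubilized dye read at 492 nm. GI50 (50% net growth inhibition) derived from the dose–response curve; 3–5 independent duplicate experiments, mean ± SEM.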

MCF7 = assay: Antitumor activity against human MCF7 cells expressing estrogen receptor assessed as inhibition of growth after 48 hrs using sulforhodamine B dye; conditions: MCF7, 48 h
Summary of the method: (§1)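 Cells pre-grown 24 h after plating at 1.5 × 10⁵ cells/mL, then exposed 48 h to five serial concentrations from DMSO stocks (DMSO at most 0.5%, vehicle control included). Adherent cells fixed, washed and stained; bound dye solubilized and absorbance read at 492 nm. GI50 (50% inhibition of net growth) from dose–response curve; 3–5 independent experiments in duplicate, mean ± SEM.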

MDA-MB-231 = assay: Antitumor activity against human estrogen receptor deficient MDA-MB-231 cells assessed as inhibition of growth after 48 hrs using sulforhodamine B dye; conditions: MDA-MB-231, 48 h
SF-268 = assay: Antitumor activity against human SF268 cells assessed as inhibition of growth after 48 hrs using sulforhodamine B dye; conditions: SF-268, 48 h; summary of the method: as §1

O=c1c2ccccc2oc2c(O)c(OCCCCCCBr)ccc12
GI50 (NCI-H460): > 100 µM | GI50 (MCF7): > 100 µM | GI50 (MDA-MB-231): > 100 µM | GI50 (SF-268): > 100 µM

COc1cccc2c1C(=O)c1c(O)c3c(c(O)c1C2=O)C[C@@](O)(C(=O)CO)C[C@@H]3O[C@H]1C[C@H](N)[C@H](O)[C@H](C)O1 [DOXORUBICIN]
GI50 (NCI-H460): 0.094 µM | GI50 (MDA-MB-231): 0.0109 µM | GI50 (SF-268): 0.094 µM

O=C(c1ccccc1O)c1ccc(O)cc1O
GI50 (NCI-H460): 91.2 µM | GI50 (MCF7): 100 µM | GI50 (SF-268): > 100 µM

O=c1c2ccccc2oc2c(OCCCCCCBr)c(OCCCCCCBr)ccc12
GI50 (NCI-H460): > 100 µM | GI50 (MCF7): 20.5 µM | GI50 (MDA-MB-231): 56.8 µM | GI50 (SF-268): > 100 µM

O=c1c2ccccc2oc2cccc(OCCCCCCOc3cccc4oc5ccccc5c(=O)c34)c12
GI50 (NCI-H460): > 100 µM | GI50 (MCF7): > 100 µM | GI50 (MDA-MB-231): > 100 µM | GI50 (SF-268): > 100 µM

O=c1c2ccccc2oc2c(O)c(O)ccc12 [3,4-DIHYDROXYXANTHONE]
GI50 (NCI-H460): 11.4 µM | GI50 (MCF7): 52.4 µM | GI50 (MDA-MB-231): 22.8 µM | GI50 (SF-268): 22.6 µM

O=c1c2ccccc2oc2cccc(O)c12
GI50 (NCI-H460): 84.9 µM | GI50 (MCF7): > 100 µM | GI50 (MDA-MB-231): 66 µM | GI50 (SF-268): 70.8 µM

O=c1c2ccccc2oc2cccc(OCCCCCCBr)c12
GI50 (NCI-H460): 30.7 µM | GI50 (MCF7): 22.7 µM | GI50 (MDA-MB-231): > 100 µM | GI50 (SF-268): 30.2 µM
